Measurements: ChEMBL document CHEMBL1629653, “CMY-31 and CMY-36 cephalosporinases encoded by ColE1-like plasmids” (Antimicrob Agents Chemother, 2009)
Converted amounts (≈) assume the structure as drawn.

What was measured:
Escherichia coli [1] = assay: Antimicrobial activity against Escherichia coli DH5[alpha] harboring pB-c31 plasmid expressing cephalosporinase CMY-31 by agar dilution method; assay type: functional
[2] = Antimicrobial activity against Salmonella enterica serotype Newport AM17274 expressing CMY-31 cephalosporinase by agar dilution method; assay type: functional, Salmonella enterica subsp. enterica serovar Newport
Procedure, shortened: (§1)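 MICs of β-lactams determined by agar dilution against the clinical isolates.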

Klebsiella pneumoniae [3] = assay: Antimicrobial activity against Klebsiella pneumoniae HP205 expressing CMY-36 cephalosporinase by agar dilution method; assay type: functional; procedure, shortened: as §1
Escherichia coli [4] = assay: Antimicrobial activity against Escherichia coli DH5[alpha] harboring pB-c2 plasmid expressing cephalosporinase CMY-2 by agar dilution method; assay type: functional
Escherichia coli [5] = assay: Antimicrobial activity against Escherichia coli DH5[alpha] transformant harboring pH205 plasmid expressing cephalosporinase CMY-36 by agar dilution method; assay type: functional
Escherichia coli [6] = assay: Antimicrobial activity against Escherichia coli DH5[alpha] transformant harboring pA172 plasmid expressing cephalosporinase CMY-31 by agar dilution method; assay type: functional
Escherichia coli [7] = assay: Antimicrobial activity against Escherichia coli DH5[alpha] harboring pB-c36 plasmid expressing cephalosporinase CMY-36 by agar dilution method; assay type: functional
[8] = target: Class C beta-lactamase CMY-36 (Klebsiella pneumoniae, UniProt Q48435); assay: Inhibition of Klebsiella pneumoniae HP205 cephalosporinase CMY-36 by UV spectrophotometer in presence of 100 uM of cephalothin
Chain of Class C beta-lactamase CMY-36 (Q48435 whole entry): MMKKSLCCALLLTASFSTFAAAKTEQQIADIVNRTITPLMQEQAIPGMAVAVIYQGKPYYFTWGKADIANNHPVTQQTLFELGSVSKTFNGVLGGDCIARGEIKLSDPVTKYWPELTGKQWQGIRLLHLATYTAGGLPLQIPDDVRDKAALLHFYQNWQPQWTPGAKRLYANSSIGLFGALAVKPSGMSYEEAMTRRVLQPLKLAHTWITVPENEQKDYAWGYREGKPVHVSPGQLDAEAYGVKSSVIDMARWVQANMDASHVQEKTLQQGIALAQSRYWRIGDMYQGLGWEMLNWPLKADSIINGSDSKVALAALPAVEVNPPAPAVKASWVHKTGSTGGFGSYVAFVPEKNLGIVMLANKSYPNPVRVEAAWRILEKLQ

[9] = Inhibition of CMY-2 by UV spectrophotometer in presence of 100 uM of cephalothin
Escherichia coli [10] = assay: Antimicrobial activity against Escherichia coli DH5[alpha] harboring pBCSK plasmid by agar dilution method in presence of clavulanic acid; assay type: functional
Escherichia coli [11] = assay: Antimicrobial activity against Escherichia coli DH5[alpha] harboring pB-c2 plasmid expressing cephalosporinase CMY-2 by agar dilution method in presence of clavulanic acid; assay type: functional
Escherichia coli [12] = assay: Antimicrobial activity against Escherichia coli DH5[alpha] harboring pB-c36 plasmid expressing cephalosporinase CMY-36 by agar dilution method in presence of clavulanic acid; assay type: functional
Escherichia coli [13] = assay: Antimicrobial activity against Escherichia coli DH5[alpha] transformant harboring pA172 plasmid expressing cephalosporinase CMY-31 by agar dilution method in presence of clavulanic acid; assay type: functional
[14] = Antimicrobial activity against Salmonella enterica serotype Newport AM17274 expressing CMY-31 cephalosporinase by agar dilution method in presence of clavulanic acid; assay type: functional, Salmonella enterica subsp. enterica serovar Newport; procedure, shortened: as §1
Escherichia coli [15] = assay: Antimicrobial activity against Escherichia coli DH5[alpha] harboring pBCSK plasmid by agar dilution method; assay type: functional
Klebsiella pneumoniae [16] = assay: Antimicrobial activity against Klebsiella pneumoniae HP205 expressing CMY-36 cephalosporinase by agar dilution method in presence of clavulanic acid in presence of clavulanic acid; assay type: functional; procedure, shortened: as §1
Escherichia coli [17] = assay: Antimicrobial activity against Escherichia coli DH5[alpha] transformant harboring pH205 plasmid expressing cephalosporinase CMY-36 by agar dilution method in presence of clavulanic acid; assay type: functional
Escherichia coli [18] = assay: Antimicrobial activity against Escherichia coli DH5[alpha] harboring pB-c31 plasmid expressing cephalosporinase CMY-31 by agar dilution method in presence of clavulanic acid; assay type: functional
Escherichia coli [19] = assay: Antimicrobial activity against Escherichia coli DH5[alpha] transformant harboring pA172 plasmid expressing cephalosporinase CMY-31 by agar dilution method in presence of Tazobactam; assay type: functional
Escherichia coli [20] = assay: Antimicrobial activity against Escherichia coli DH5[alpha] transformant harboring pH205 plasmid expressing cephalosporinase CMY-36 by agar dilution method in presence of Tazobactam; assay type: functional
[21] = Antimicrobial activity against Salmonella enterica serotype Newport AM17274 expressing CMY-31 cephalosporinase by agar dilution method in presence of Tazobactam; assay type: functional, Salmonella enterica subsp. enterica serovar Newport
Escherichia coli [22] = assay: Antimicrobial activity against Escherichia coli DH5[alpha] harboring pBCSK plasmid by agar dilution method in presence of Tazobactam; assay type: functional
Escherichia coli [23] = assay: Antimicrobial activity against Escherichia coli DH5[alpha] harboring pB-c36 plasmid expressing cephalosporinase CMY-36 by agar dilution method in presence of Tazobactam; assay type: functional
Escherichia coli [24] = assay: Antimicrobial activity against Escherichia coli DH5[alpha] harboring pB-c2 plasmid expressing cephalosporinase CMY-2 by agar dilution method in presence of Tazobactam; assay type: functional
Escherichia coli [25] = assay: Antimicrobial activity against Escherichia coli DH5[alpha] harboring pB-c31 plasmid expressing cephalosporinase CMY-31 by agar dilution method in presence of Tazobactam; assay type: functional
Klebsiella pneumoniae [26] = assay: Antimicrobial activity against Klebsiella pneumoniae HP205 expressing CMY-36 cephalosporinase by agar dilution method in presence of Tazobactam; assay type: functional

| Compound | MIC (Escherichia coli [1]) | MIC [2] | MIC (Klebsiella pneumoniae [3]) | MIC (Escherichia coli [4]) | MIC (Escherichia coli [5]) | MIC (Escherichia coli [6]) | MIC (Escherichia coli [7]) | MIC (Escherichia coli [15]) | also measured |
| --- | --- | --- | --- | --- | --- | --- | --- | --- | --- |
| C[C@@H](O)[C@H]1C(=O)N2C(C(=O)O)=C(SCCNC=N)C[C@H]12 [IMIPENEM ANHYDROUS] | 0.5 µg/mL (≈ 1.67 µM) | 0.25 µg/mL (≈ 0.835 µM) | 0.5 µg/mL (≈ 1.67 µM) | 0.5 µg/mL (≈ 1.67 µM) | 0.5 µg/mL (≈ 1.67 µM) | 0.5 µg/mL (≈ 1.67 µM) | 0.5 µg/mL (≈ 1.67 µM) |  |  |
| Cc1onc(-c2ccccc2Cl)c1C(=O)N[C@@H]1C(=O)N2[C@@H]1SC(C)(C)[C@@H]2C(=O)O [CLOXACILLIN] |  |  |  |  |  |  |  |  | IC50 [8]: 0.004 µM; IC50 [9]: 0.004 µM |
| CC1(C)S[C@@H]2[C@H](NC(=O)[C@H](N)c3ccc(O)cc3)C(=O)N2[C@H]1C(=O)O [AMOXICILLIN] | > 256 µg/mL | > 256 µg/mL | > 256 µg/mL | > 256 µg/mL | > 256 µg/mL | > 256 µg/mL | > 256 µg/mL | 2 µg/mL (≈ 5.47 µM) | MIC (Escherichia coli [10]): 2 µg/mL; MIC (Escherichia coli [11]): > 64 µg/mL; MIC (Escherichia coli [12]): > 64 µg/mL; MIC (Escherichia coli [13]): > 64 µg/mL; MIC [14]: > 64 µg/mL; MIC (Klebsiella pneumoniae [16]): > 64 µg/mL; MIC (Escherichia coli [17]): > 64 µg/mL; MIC (Escherichia coli [18]): > 64 µg/mL |
| CC1(C)S[C@@H]2[C@H](NC(=O)[C@H](C(=O)O)c3ccsc3)C(=O)N2[C@H]1C(=O)O [TICARCILLIN] | > 256 µg/mL | > 256 µg/mL | > 256 µg/mL | > 256 µg/mL | > 256 µg/mL | > 256 µg/mL | > 256 µg/mL | 2 µg/mL (≈ 5.2 µM) |  |
| CO/N=C(\C(=O)N[C@@H]1C(=O)N2C(C(=O)O)=C(COC(N)=O)CS[C@H]12)c1ccco1 [CEFUROXIME] | > 256 µg/mL | > 256 µg/mL | > 256 µg/mL | > 256 µg/mL | > 256 µg/mL | > 256 µg/mL | > 256 µg/mL | 2 µg/mL (≈ 4.71 µM) |  |
| CO/N=C(\C(=O)N[C@@H]1C(=O)N2C(C(=O)O)=C(CSc3nc(=O)c(O)nn3C)CS[C@H]12)c1csc(N)n1 [CEFTRIAXONE] | 256 µg/mL (≈ 462 µM) | 16 µg/mL (≈ 28.9 µM) | 32 µg/mL (≈ 57.7 µM) | 128 µg/mL (≈ 231 µM) | 64 µg/mL (≈ 115 µM) | 32 µg/mL (≈ 57.7 µM) | 128 µg/mL (≈ 231 µM) | 0.12 µg/mL (≈ 0.216 µM) |  |
| CO[C@@]1(NC(=O)Cc2cccs2)C(=O)N2C(C(=O)O)=C(COC(N)=O)CS[C@@H]21 [CEFOXITIN] | > 256 µg/mL | > 256 µg/mL | > 256 µg/mL | > 256 µg/mL | > 256 µg/mL | > 256 µg/mL | > 256 µg/mL | 4 µg/mL (≈ 9.36 µM) |  |
| CCN1CCN(C(=O)N[C@@H](C(=O)N[C@@H]2C(=O)N3[C@@H]2SC(C)(C)[C@@H]3C(=O)O)c2ccccc2)C(=O)C1=O [PIPERACILLIN] | 256 µg/mL (≈ 495 µM) | 64 µg/mL (≈ 124 µM) | 128 µg/mL (≈ 247 µM) | 256 µg/mL (≈ 495 µM) | 128 µg/mL (≈ 247 µM) | 128 µg/mL (≈ 247 µM) | 256 µg/mL (≈ 495 µM) | 1 µg/mL (≈ 1.93 µM) | MIC (Escherichia coli [19]): 32 µg/mL; MIC (Escherichia coli [20]): 32 µg/mL; MIC [21]: 16 µg/mL; MIC (Escherichia coli [22]): 0.5 µg/mL; MIC (Escherichia coli [23]): 64 µg/mL; MIC (Escherichia coli [24]): 64 µg/mL; MIC (Escherichia coli [25]): 64 µg/mL; MIC (Klebsiella pneumoniae [26]): 32 µg/mL |
| C[C@]1(/C=C\C#N)[C@H](C(=O)O)N2C(=O)C[C@H]2S1(=O)=O |  |  |  |  |  |  |  |  | IC50 [8]: 0.3 µM; IC50 [9]: 0.3 µM |
| CC(C)(O/N=C(\C(=O)N[C@@H]1C(=O)N2C(C(=O)[O-])=C(C[n+]3ccccc3)CS[C@H]12)c1csc(N)n1)C(=O)O [CEFTAZIDIME] | 256 µg/mL (≈ 468 µM) | 32 µg/mL (≈ 58.5 µM) | 64 µg/mL (≈ 117 µM) | 256 µg/mL (≈ 468 µM) | 128 µg/mL (≈ 234 µM) | 128 µg/mL (≈ 234 µM) | 256 µg/mL (≈ 468 µM) | 0.5 µg/mL (≈ 0.915 µM) |  |
| CO/N=C(\C(=O)N[C@@H]1C(=O)N2C(C(=O)[O-])=C(C[N+]3(C)CCCC3)CS[C@H]12)c1csc(N)n1 | 0.25 µg/mL (≈ 0.52 µM) | 0.12 µg/mL (≈ 0.25 µM) |  | 0.25 µg/mL (≈ 0.52 µM) | 0.25 µg/mL (≈ 0.52 µM) | 0.12 µg/mL (≈ 0.25 µM) | 0.25 µg/mL (≈ 0.52 µM) |  |  |
| CO/N=C(\C(=O)N[C@@H]1C(=O)N2C(C(=O)O)=C(COC(C)=O)CS[C@H]12)c1csc(N)n1 [CEFOTAXIME] | 128 µg/mL (≈ 281 µM) | 32 µg/mL (≈ 70.3 µM) | 32 µg/mL (≈ 70.3 µM) | 128 µg/mL (≈ 281 µM) | 32 µg/mL (≈ 70.3 µM) | 32 µg/mL (≈ 70.3 µM) | 128 µg/mL (≈ 281 µM) | 0.12 µg/mL (≈ 0.263 µM) |  |
